MrgX1 allo act: human MrgX1 positive allosteric modulation, primary screen | Q96LB2 | MrgX1-HEK293, Fluo-4 calcium flux, FDSS; active compounds read high | B-score at 10 µM | hit rate 0.63% among 310,000 | AID 588675;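 active = plate-corrected calcium response at least 3 library SD above typical, normal starting fluorescence, not activating the receptor alone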;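 also: compound read alongside a low EC10 to EC30 dose of BAM8-22 agonist; peak minus trough fluorescence over baseline measured at the second addition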
MrgX1 antag: antagonists of human MrgX1 receptor | MRGX1-HEK293 calcium flux, Fluo-4, BAM8-22 antagonism; active compounds read low | B-score at 10 µM | hit rate 1.3% among 310,000 | AID 588676;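 active = calcium-response B-score plate-corrected more than 3 library SD below zero, starting fluorescence within 5 deviations, no agonist response on first addition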;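 also: peak minus trough fluorescence over baseline after final BAM8-22 challenge near maximal dose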
RGS4 block: inhibitors of human RGS4 | AID 463165 | hit rate 0.45% among 310,000 | HEK293 M3R/RGS4 inducible, Fluo-4 calcium flux; active compounds read high; triggered by carbachol at its EC20 | B-score at 10 µM | P49798;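 active = B-score, a plate-corrected calcium signal, over three deviations above library mean, with baseline fluorescence within five deviations of library mean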;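 also: RGS4 expression induced by doxycycline in cells with stable M3 receptor; B-score is computed from the integrated fluorescence ratio over baseline after carbachol; higher B-score means a larger calcium signal and so more RGS4 inhibition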
Target sequence (P49798 whole entry, looked up): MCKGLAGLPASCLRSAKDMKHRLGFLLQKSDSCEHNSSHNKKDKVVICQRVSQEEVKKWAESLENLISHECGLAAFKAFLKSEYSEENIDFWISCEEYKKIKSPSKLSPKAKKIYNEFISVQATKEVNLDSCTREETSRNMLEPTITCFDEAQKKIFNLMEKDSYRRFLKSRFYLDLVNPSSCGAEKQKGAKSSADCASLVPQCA
RGS4 pot: RGS4 potentiation or activation | HEK293 M3R/inducible RGS4, carbachol calcium flux Fluo4; active compounds read low | B-score at 10 µM | hit rate 0.92% among 310,000;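 active = B-score of the integrated calcium signal more than 4 SD below the library mean, with starting fluorescence not abnormally high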;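 also: negative B-score means reduced calcium response which marks RGS4 activation or potentiation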
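Reagent: ECmax carbachol challenge; Test system: M3R-expressing HEK293 line, RGS4 induced by doxycycline; Schedule: overnight RGS4 induction, 30 min dye load 37 °C, 20 min compound RT; Detection: calcium dye Fluo4 fluorescence; Read-out: Agonist-evoked peak-minus-minimum fluorescence over baseline, integrated ratio, B score.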
MrgX1 ag: agonists of human MrgX1 receptor; AID 588627; Q96LB2; B-score at 10 µM; hit rate 0.44% among 310,000; MrgX1-HEK293 cells, Fluo-4 calcium fluorescence, agonist mode; active compounds read high;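 active = calcium response B-score plate-corrected fluorescence ratio at least 3 library SD, with starting fluorescence B-score inside 5 SD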
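Material: MrgX1-expressing HEK293 cells / Dosing: compound as first of three additions / Incubation: overnight seeding, then 1 h dark dye loading / Signal: Fluo-4 NW calcium fluorescence / Evaluation: B-scored fluorescence response ratio / Benchmarks: positive and negative control wells on each plate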
* marks the source's active call; other numbers are inactive results; i = inactive; . = not tested or not shown. Sampled rows, rich in hits. Any-hit rate of the full collection: about 3.5%.

SMILES | MrgX1 allo act | MrgX1 antag | RGS4 block | RGS4 pot | MrgX1 ag
CS(=O)(=O)CCSc1ncccc1C(=O)NCc1cccs1 | i | i | i | i | i
CCOc1ccc(CCNC(=O)COC(=O)c2cccc(S(=O)(=O)N3CCCC3)c2)cc1OCC | i | i | i | i | i
C=CCSc1nnc(CC(OC)OC)n1-c1ccccc1 | i | i | i | i | i
Cc1cc2ncn(-c3ncccc3[N+](=O)[O-])c2cc1C | i | i | i | i | 27*
NS(=O)(=O)c1ccc(CCNC(=O)C2CCCN2S(=O)(=O)c2cccc3nsnc23)cc1 (configuration not stated) | i | i | i | i | i
CCNc1ccc(Br)cc(C(=O)/C=C/c2ccccc2Cl)c1=O | i | -6* | i | i | i
CCOc1ccc(S(=O)(=O)NCCC(=O)N2CCN(c3ccccc3O)CC2)cc1 | i | i | i | i | i
Cc1ccc2sc(NNC(=O)c3cc(=O)c4ccccc4o3)nc2c1C | i | -8.7* | i | i | i
Cc1ccc(CSCCNC(=O)CN(c2cccc([N+](=O)[O-])c2)S(C)(=O)=O)cc1 | 9.9* | i | i | i | i
O=c1c(-c2ccc(O)cc2)coc2cc(O)ccc12 | i | -7.8* | i | i | i
Cc1[nH]nc2c1C1(C(=O)N(Cc3ccc(Cl)cc3)c3ccccc31)C(C#N)=C(N)O2 (configuration not stated) | i | i | i | i | i
Cn1nc(-c2ccc(Cl)cc2)nc2c(=O)n(C)c(=O)nc1-2 | i | -4.6* | i | i | i
Cc1ccc(-c2nn(-c3ccccc3)cc2CNCc2ccccc2)cc1 | i | i | i | i | i
CC1CC1c1ccc(/C=C(\C#N)C(=O)Nc2cccc(Cl)c2Cl)o1 (configuration not stated) | i | i | i | i | i
CCC(C)N1CCN(S(=O)(=O)Cc2ccccc2)CC1 (configuration not stated) | i | i | i | i | i
CCOc1ccc(CN(C)C(=O)[C@H](C)NC(=O)c2ccco2)cc1OC | i | i | i | i | i
Clc1ccc(OCc2nnc(SCc3nnc(-c4ccccc4)o3)o2)c(Cl)c1 | i | i | i | -9.7* | i
CCCOc1cccc(-c2cc(C(=O)N/N=C/c3cccnc3)c3ccccc3n2)c1 | i | i | i | -8.1* | i
NNC(=O)c1oc2nc(-c3cccs3)cc(-c3ccco3)c2c1N | i | i | i | -9.7* | i
CCS(=O)(=O)N1Cc2ccccc2CC1C(=O)NCCc1ccccc1 (configuration not stated) | i | i | i | i | i
Cc1cccn2c(=O)c(C(=O)NC3CC(C)CC(C)(C)C3)c(O)nc12 (configuration not stated) | i | i | i | -7.2* | i
O=C(NCC1CCCO1)c1cc2c([nH]c3ccccc32)c(-c2cccc(Cl)c2)n1 (configuration not stated) | i | i | i | -9.2* | i
Cc1ccc2c(c1)[C@H]1[C@H](CO2)[C@H](c2ccccc2)[C@]2(C)C(=O)Nc3cc(Cl)ccc3C(=O)N12 | i | i | . | . | i
COc1ccc(OCC(=O)N2CCN(C(=O)COc3ccc(Br)cc3)CC2)cc1 | i | -4.8* | i | i | i
Cc1noc(C)c1COC(=O)c1cccc(S(=O)(=O)N2CCOCC2)c1 | i | i | i | i | i
SMILES | MrgX1 allo act | MrgX1 antag | RGS4 block | RGS4 pot | MrgX1 ag
COc1ccccc1C(=O)NCCC(=O)NNC(=O)Cn1ccc(C(F)(F)F)n1 | i | i | i | i | i
O=C(NC1CCCCC1)C(=S)NC1CCCCC1 | i | i | i | i | i
O=C(CCc1ccc(Oc2cc([N+](=O)[O-])cc([N+](=O)[O-])c2)cc1)N1CCCCCC1 | i | i | i | -10* | i
Cc1ccc(O)c(C(=O)c2cc(C#N)c(=O)n(-c3nccs3)c2)c1 | i | i | i | i | 53*
CCc1cccc(CC)c1N1C(=O)c2cc(N3CCOCC3)c([N+](=O)[O-])cc2C1=O | i | i | i | i | i
c1ccc(Sc2ccccc2CN2CCCC2)cc1 | i | i | i | -7.4* | i
